These results are taken from ChEMBL document CHEMBL3286281, “Amino derivatives of glycyrrhetinic acid as potential inhibitors of cholinesterases” (Bioorg Med Chem, 2014).

The target of experiment [1] is Carbonic anhydrase 2 (Bos taurus) (UniProt P00921). The experiment is described as follows: Inhibition of bovine erythrocytes carbonic anhydrase 2 at 10 uM. In short, it runs like this:
(§1)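 Enzyme (bovine erythrocyte carbonic anhydrase II or Candida antarctica lipase) in 50 mM Tris-HCl pH 8.0 preincubated with compound for 20 min at 37 °C. Reaction started with 4-nitrophenyl acetate substrate. Absorbance at 415 nm followed each minute for 10 min at 37 °C, in duplicate. Relative inhibition taken as the slope ratio, compound over blank, over the linear range.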

The target of experiment [2] is T1, Papain (Carica papaya) (UniProt P00784).
T1 sequence (whole entry): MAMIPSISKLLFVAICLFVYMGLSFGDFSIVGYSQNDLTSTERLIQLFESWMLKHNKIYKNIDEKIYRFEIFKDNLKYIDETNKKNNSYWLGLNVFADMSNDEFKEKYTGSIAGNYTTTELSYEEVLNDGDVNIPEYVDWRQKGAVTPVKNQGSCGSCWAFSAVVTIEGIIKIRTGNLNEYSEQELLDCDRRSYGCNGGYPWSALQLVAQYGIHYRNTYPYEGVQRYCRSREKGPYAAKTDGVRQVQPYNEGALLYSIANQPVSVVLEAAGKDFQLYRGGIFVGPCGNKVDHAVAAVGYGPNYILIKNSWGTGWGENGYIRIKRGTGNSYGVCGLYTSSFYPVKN
The experiment is described as follows: Inhibition of Carica papaya papain at 10 uM. In short, it runs like this:
(§2)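 Carica papaya papain in 50 mM Tris-HCl pH 6.2 preincubated with compound for 20 min at 37 °C. Reaction started with 4-nitrophenyl acetate. Absorbance at 415 nm read each minute for 10 min at 37 °C, in duplicate. Relative inhibition calculated as the ratio of slopes, compound versus blank, over the linear range.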

Experiment [3] in a line: Cytotoxicity against mouse NIH/3T3 cells after 96 hrs by sulforhodamine-B assay. It counts as cell-based. The following applies: NIH3T3, 96 h. In short, it runs like this:
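NIH 3T3 murine embryonic fibroblasts grown as monolayers in RPMI 1640 with 10% heat-inactivated FBS and penicillin/streptomycin, 37 °C, 5% CO2. Cells seeded, then exposed after 24 h to serial dilutions (0-30 μM) for 96 h, DMSO or DMF ≤0.5%. Fixed with 10% TCA at 4 °C, stained with 0.4% SRB, dye solubilized in 10 mM Tris base, absorbance read at 570 nm. Survival relative to untreated controls gave IC50. Triplicate.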

A short description of experiment [4]: Selectivity ratio of Ki for Electrophorus electricus AChE to Ki for equine serum BChE. In short, it runs like this:
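Ki from Ellman kinetics at pH 8.0 and 30 °C after 20 min enzyme–inhibitor–DTNB preincubation. Inhibitor at several concentrations plus a water blank; ATChI or BTChI at 0.9375, 0.625, 0.325 and 0.1875 mM. A415 read every 1 min for 30 min, in triplicate. Ki from Lineweaver-Burk, Dixon and Cornish-Bowden plots; F = Ki(AChE)/Ki(BChE).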

Experiment [5] has as its target Cholinesterase (Equus caballus) (UniProt P81908). Description: Inhibition of equine serum BChE using butyrylthiocholine iodide as substrate at 10 uM after 20 mins measured for 1 min interval for 30 mins by Ellman's method. The method, boiled down: (§3)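 Ellman assay in 50 mM Tris-HCl pH 8.0. Enzyme was preincubated with DTNB (3 mM stock) and compound at 30 °C for 20 min. Reaction started with ATChI for AChE or BTChI for BChE. Absorbance at 415 nm was read at 30 °C every 1 min for 30 min. Triplicates.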

The target in a further experiment is Cholinesterase (Equus caballus, UniProt P81908). Description: Inhibition of equine serum BChE using butyrylthiocholine iodide as substrate after 20 mins measured for 1 min interval for 30 mins by Ellman's method.
Chain of Cholinesterase (P81908 whole entry): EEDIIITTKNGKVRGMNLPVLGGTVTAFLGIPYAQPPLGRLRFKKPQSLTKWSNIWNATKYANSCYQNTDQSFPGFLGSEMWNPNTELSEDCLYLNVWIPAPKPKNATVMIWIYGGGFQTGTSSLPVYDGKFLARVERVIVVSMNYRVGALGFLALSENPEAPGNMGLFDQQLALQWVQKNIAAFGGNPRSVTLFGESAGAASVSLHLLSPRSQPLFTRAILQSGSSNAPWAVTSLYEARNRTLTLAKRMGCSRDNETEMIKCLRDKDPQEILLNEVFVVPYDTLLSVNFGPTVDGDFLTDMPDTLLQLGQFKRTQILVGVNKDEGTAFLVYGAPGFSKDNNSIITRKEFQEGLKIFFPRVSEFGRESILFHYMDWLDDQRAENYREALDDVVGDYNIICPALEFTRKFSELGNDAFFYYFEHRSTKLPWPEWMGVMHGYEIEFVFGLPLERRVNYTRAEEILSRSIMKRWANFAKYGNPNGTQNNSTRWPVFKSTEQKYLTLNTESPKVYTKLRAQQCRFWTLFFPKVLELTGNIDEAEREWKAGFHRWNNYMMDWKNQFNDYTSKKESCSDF
A further experiment concerns the target Acetylcholinesterase (Electrophorus electricus, UniProt O42275). The experiment is described as follows: Inhibition of Electrophorus electricus AChE using acetylthiocholine iodide as substrate after 20 mins measured for 1 min interval for 30 mins by Ellman's method.
Experiment [6] has as its target Acetylcholinesterase (Electrophorus electricus) (UniProt O42275). Description: Inhibition of Electrophorus electricus AChE using acetylthiocholine iodide as substrate at 10 uM after 20 mins measured for 1 min interval for 30 mins by Ellman's method. In short, it runs like this:
as §3

Experiment [7] deals with Candida antarctica. Description: Inhibition of Candida antarctica lipase at 10 uM. In short, it runs like this: as §1
The subject of experiment [8] is Candida antarctica. The experiment is described as follows: Inhibition of Candida antarctica lipase at 50 uM. In short, it runs like this:
as §1

The target of experiment [9] is Cholinesterase (Equus caballus) (UniProt P81908). Description: Inhibition of equine serum BChE using butyrylthiocholine iodide as substrate at 50 uM after 20 mins measured for 1 min interval for 30 mins by Ellman's method. The method, boiled down:
as §3

For experiment [10], the target named is Acetylcholinesterase (Electrophorus electricus) (UniProt O42275). The experiment is described as follows: Inhibition of Electrophorus electricus AChE using acetylthiocholine iodide as substrate at 50 uM after 20 mins measured for 1 min interval for 30 mins by Ellman's method. In short, it runs like this: as §3
Chain of Acetylcholinesterase (Electrophorus electricus) (O42275 24-633 limits assumed): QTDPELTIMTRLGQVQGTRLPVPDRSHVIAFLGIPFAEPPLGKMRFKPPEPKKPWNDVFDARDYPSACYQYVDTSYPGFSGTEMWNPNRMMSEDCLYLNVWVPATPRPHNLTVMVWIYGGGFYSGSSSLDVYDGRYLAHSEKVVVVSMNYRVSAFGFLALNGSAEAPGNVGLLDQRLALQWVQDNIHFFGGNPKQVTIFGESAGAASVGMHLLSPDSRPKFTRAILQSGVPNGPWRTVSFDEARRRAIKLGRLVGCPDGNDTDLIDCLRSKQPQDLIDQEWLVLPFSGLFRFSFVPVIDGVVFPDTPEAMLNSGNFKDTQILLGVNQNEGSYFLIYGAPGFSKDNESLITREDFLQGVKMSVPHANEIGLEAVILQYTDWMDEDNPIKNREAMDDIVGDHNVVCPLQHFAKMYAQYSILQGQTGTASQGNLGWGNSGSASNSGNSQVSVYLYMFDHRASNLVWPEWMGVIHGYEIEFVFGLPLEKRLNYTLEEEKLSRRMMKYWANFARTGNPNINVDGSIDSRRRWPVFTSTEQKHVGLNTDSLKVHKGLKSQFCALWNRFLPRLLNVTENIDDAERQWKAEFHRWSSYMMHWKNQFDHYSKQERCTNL
Experiment [11] has as its target T1, Papain (Carica papaya). The experiment is described as follows: Inhibition of Carica papaya papain at 50 uM. The method, boiled down:
as §2

Experiment [12] deals with Carbonic anhydrase 2 (Bos taurus) (UniProt P00921). Description: Inhibition of bovine erythrocytes carbonic anhydrase 2 at 50 uM. In short, it runs like this: as §1
Chain of Carbonic anhydrase 2 (Bos taurus) (P00921 2-260 limits assumed): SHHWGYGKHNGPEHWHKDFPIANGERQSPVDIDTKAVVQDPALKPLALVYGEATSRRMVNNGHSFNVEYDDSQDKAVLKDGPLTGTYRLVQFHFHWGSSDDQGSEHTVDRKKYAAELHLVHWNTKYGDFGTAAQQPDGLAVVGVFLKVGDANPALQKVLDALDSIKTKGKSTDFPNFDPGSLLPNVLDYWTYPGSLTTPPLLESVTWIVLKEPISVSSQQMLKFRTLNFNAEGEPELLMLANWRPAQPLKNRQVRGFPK

Chain of Cholinesterase (Equus caballus) (P81908 whole entry): as the sequence (P81908 whole entry) above
Chain of Acetylcholinesterase (O42275 whole entry): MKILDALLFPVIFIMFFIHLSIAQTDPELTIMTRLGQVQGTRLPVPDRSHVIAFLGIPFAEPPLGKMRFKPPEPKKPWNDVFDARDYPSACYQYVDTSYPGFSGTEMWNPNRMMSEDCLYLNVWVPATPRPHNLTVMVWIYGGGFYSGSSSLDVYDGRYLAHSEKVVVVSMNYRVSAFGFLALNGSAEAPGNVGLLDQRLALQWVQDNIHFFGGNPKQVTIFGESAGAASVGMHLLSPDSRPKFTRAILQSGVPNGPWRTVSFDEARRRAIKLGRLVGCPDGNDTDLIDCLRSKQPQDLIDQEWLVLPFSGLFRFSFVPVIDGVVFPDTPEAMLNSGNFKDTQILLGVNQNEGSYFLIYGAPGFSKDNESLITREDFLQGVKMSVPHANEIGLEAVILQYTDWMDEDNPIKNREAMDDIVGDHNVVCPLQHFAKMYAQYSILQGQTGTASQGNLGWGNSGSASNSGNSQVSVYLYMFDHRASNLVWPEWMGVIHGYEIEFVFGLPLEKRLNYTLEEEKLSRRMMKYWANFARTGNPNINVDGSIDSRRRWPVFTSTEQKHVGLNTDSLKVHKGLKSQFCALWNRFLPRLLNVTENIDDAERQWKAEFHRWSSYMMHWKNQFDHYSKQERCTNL

For the molecule `CC1(C)[C@@H](O)CC[C@]2(C)[C@H]3C(=O)C=C4[C@@H]5C[C@@](C)(C(=O)On6nnc7ccccc76)CC[C@]5(C)CC[C@@]4(C)[C@]3(C)CC[C@@H]12`, the inhibition in [1] stood at 27%; at Papain (Carica papaya) [2], 0%; in experiment [5] it was 68%; in experiment [6], 49%; in the experiment on Candida antarctica [7], 32%. Moreover, the IC50 in [3] is > 30 µM. Further, the Ratio Ki in [4] is > 2.04. The figures for the Ki on Cholinesterase and at Acetylcholinesterase were 9.81 µM and > 20 µM, respectively.

For `CC1(C)[C@@H](O)CC[C@]2(C)[C@H]3C(=O)C=C4[C@@H]5C[C@@](C)(C(=O)OCCCCCCBr)CC[C@]5(C)CC[C@@]4(C)[C@]3(C)CC[C@@H]12`, the inhibition in the experiment on Candida antarctica [8] amounted to 45%; in [9], 30%; in experiment [10], 43%; at Papain (Carica papaya) [11], 0%; in experiment [12], 0%. Besides, the IC50 in experiment [3] was > 30 µM. Further, the Ratio Ki in experiment [4] was < 0.13. In addition, the inhibitory constant (Ki) at Cholinesterase was > 100 µM; on Acetylcholinesterase, 13 µM.

For `COC(=O)[C@@]1(C)CC[C@]2(C)CC[C@]3(C)C(=CC(=O)[C@@H]4[C@@]5(C)CC[C@H](OC(=O)[C@@H](N)CCC(=O)OCc6ccccc6)C(C)(C)[C@@H]5CC[C@]43C)[C@@H]2C1`, the inhibition was determined as 51% in the experiment on Candida antarctica [8]; 16% in experiment [9]; 58% in experiment [10]; 0% on Papain (Carica papaya) [11]; 15% in experiment [12]. The IC50 in experiment [3] was > 30 µM. Moreover, the Ratio Ki in experiment [4] is < 0.16. Moreover, the inhibition constant (Ki) on Cholinesterase was > 100 µM; on Acetylcholinesterase, 16.1 µM.

For `CC1(C)[C@@H](O)CC[C@]2(C)[C@H]3C(=O)C=C4[C@@H]5C[C@@](C)(C(=O)NCCCN)CC[C@]5(C)CC[C@@]4(C)[C@]3(C)CC[C@@H]12`, the inhibition in the experiment with Candida antarctica [8] was 51%; in experiment [9], 79%; in [10] it was 35%; at Papain (Carica papaya) [11], 0%; in experiment [12], 0%. The 50% inhibitory concentration (IC50) in experiment [3] was > 30 µM. Moreover, in [4], the Ratio Ki is > 18.4. The results for the Ki at Cholinesterase and at Acetylcholinesterase were 5.43 µM and > 100 µM, respectively.

In the case of `COC(=O)[C@@]1(C)CC[C@]2(C)CC[C@]3(C)C(=CC(=O)[C@@H]4[C@@]5(C)CC[C@H](OC(=O)[C@@H](N)CCN)C(C)(C)[C@@H]5CC[C@]43C)[C@@H]2C1`, the inhibition in the experiment with Candida antarctica [8] amounted to 38%; in experiment [9] it was 16%; in [10] it was 68%; against Papain (Carica papaya) [11], 0%; in experiment [12], 0%. In experiment [3], this molecule came in with a 50% inhibitory concentration (IC50) of 3.05 µM. In addition, in experiment [4], the Ratio Ki was < 0.19. The Ki was > 100 µM at Cholinesterase and 18.7 µM at Acetylcholinesterase.
